From ChEMBL document CHEMBL2401709 (J Med Chem, 2013)
Activity calls are given as the source filed them. No cut-off for these calls is given here.

What was measured:
[1] = target: Cyclin-dependent kinase 1 (Homo sapiens, UniProt P06493); experiment: Inhibition of human recombinant CDK1
MCF7 = experiment: Cytotoxicity against human MCF7 cells assessed as growth inhibition after 72 hrs by calcein AM staining-based fluoroscence assay; type: functional, cell-based; details: MCF7, 72 h
[2] = target: Cyclin-dependent kinase 2/cyclin E1 (Homo sapiens, UniProt P24941); experiment: Inhibition of human recombinant CDK2/Cyclin E expressed in baculovirus infected sf9 cells using histone H1 as substrate
G-361 [3] = experiment: Cytotoxicity against human G361 cells assessed as growth inhibition after 72 hrs by calcein AM staining-based fluoroscence assay; type: functional, cell-based; details: G-361, 72 h
HCT-116 = experiment: Cytotoxicity against human HCT116 cells assessed as growth inhibition after 72 hrs by calcein AM staining-based fluoroscence assay; type: functional, cell-based; details: HCT-116, 72 h
HOS = experiment: Cytotoxicity against human HOS cells assessed as growth inhibition after 72 hrs by calcein AM staining-based fluoroscence assay; type: functional, cell-based
HeLa = experiment: Cytotoxicity against human HeLa cells assessed as growth inhibition after 72 hrs by calcein AM staining-based fluoroscence assay; type: functional, cell-based
K562 = experiment: Cytotoxicity against human K562 cells assessed as growth inhibition after 72 hrs by calcein AM staining-based fluoroscence assay; type: functional, cell-based; details: K562, 72 h
G-361 [4] = experiment: Induction of apoptosis in human G361 cells assessed as induction of caspase-9 clevage at 300 nM after 24 hrs by immunoblotting analysis; type: functional, cell-based
Procedure, shortened: (§1)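 Treated G361 cells harvested into Laemmli sample buffer. Proteins resolved by SDS-PAGE and blotted to nitrocellulose. Membranes blocked, probed overnight with specific primary antibodies, then peroxidase-conjugated secondaries. ECL detection by CCD camera. Actin served as loading control.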

G-361 [5] = experiment: Induction of apoptosis in human G361 cells assessed as decrease in Mcl-1 at 300 nM after 24 hrs by immunoblotting analysis; type: functional, cell-based; procedure, shortened: as §1
G-361 [6] = experiment: Induction of apoptosis in human G361 cells assessed as decrease in Mcl-1 protein level at 300 nM after 24 hrs by immunoblotting analysis; type: functional, cell-based; procedure, shortened: as §1
G-361 [7] = experiment: Induction of apoptosis in human G361 cells assessed as induction of caspase-3 clevage at 300 nM after 24 hrs by immunoblotting analysis; type: functional, cell-based; procedure, shortened: as §1
G-361 [8] = experiment: Induction of apoptosis in human G361 cells assessed as caspase 3/7 activation using Ac-DEVD-AMC as substrate at 300 nM after 24 hrs by fluorimetry assay; type: functional, cell-based
[9] = target: Cyclin-dependent kinase 9 (Homo sapiens) (UniProt P50750); experiment: Inhibition of CDK9-mediated RNA polymerase 2 phosphorylation at ser2 in human G361 cells at 300 nM after 24 hrs by immunoblotting analysis; type: cell-based; details: G-361; procedure, shortened: as §1
G-361 [10] = experiment: Induction of apoptosis in human G361 cells assessed as induction of caspase-7 clevage at 300 nM after 24 hrs by immunoblotting analysis; type: functional, cell-based; procedure, shortened: as §1
G-361 [11] = experiment: Induction of apoptosis in human G361 cells assessed as caspase 9 activation using Ac-DEHD-AMC as substrate at 300 nM after 24 hrs by fluorimetry assay; type: functional, cell-based; details: in the assay text read “Ac-LEHD-AMC” for “Ac-DEHD-AMC”
Procedure, shortened: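 G361 lysates were made in CHAPS extraction buffer, pH 7.4, clarified at 10000g, and protein-equalized. They were incubated 24 h with 100 μM Ac-LEHD-AMC in 100 mM HEPES pH 7.5, 0.5 mM EDTA, 20% glycerol, 5 mM DTT. AMC fluorescence read at 355/460 nm (ex/em).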

CDK2/CDK4 (Homo sapiens) = CDK2/CDK4 (Homo sapiens) (UniProt P11802+P24941); experiment: Inhibition of CDK2/4-mediated retinoblastoma protein phosphorylation at ser780 in human G361 cells at 300 nM after 24 hrs by immunoblotting analysis; type: cell-based; details: G-361; procedure, shortened: as §1
G-361 [12] = experiment: Induction of apoptosis in human G361 cells assessed as induction of PARP-1 clevage at 300 nM after 24 hrs by immunoblotting analysis; type: functional, cell-based; procedure, shortened: as §1
[13] = target: Cyclin-dependent kinase 2/cyclin E1 (Homo sapiens) (UniProt P24864+P24941); experiment: Ratio of roscovitine IC50 to compound IC50 for human recombinant CDK2/Cyclin E; type: protein-complex assay

Cyclin-dependent kinase 9 (Homo sapiens), sequence (P50750 whole entry): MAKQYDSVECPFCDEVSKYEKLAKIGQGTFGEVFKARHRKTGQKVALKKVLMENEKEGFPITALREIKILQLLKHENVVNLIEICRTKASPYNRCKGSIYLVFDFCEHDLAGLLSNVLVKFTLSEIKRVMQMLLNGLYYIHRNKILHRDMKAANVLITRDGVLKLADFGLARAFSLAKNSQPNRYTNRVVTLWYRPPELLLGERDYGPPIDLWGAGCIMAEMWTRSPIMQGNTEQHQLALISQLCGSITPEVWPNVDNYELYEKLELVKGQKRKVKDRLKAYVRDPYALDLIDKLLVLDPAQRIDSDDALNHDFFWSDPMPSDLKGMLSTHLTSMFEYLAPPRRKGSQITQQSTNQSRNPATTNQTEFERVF
Cyclin-dependent kinase 1, sequence (P06493 whole entry): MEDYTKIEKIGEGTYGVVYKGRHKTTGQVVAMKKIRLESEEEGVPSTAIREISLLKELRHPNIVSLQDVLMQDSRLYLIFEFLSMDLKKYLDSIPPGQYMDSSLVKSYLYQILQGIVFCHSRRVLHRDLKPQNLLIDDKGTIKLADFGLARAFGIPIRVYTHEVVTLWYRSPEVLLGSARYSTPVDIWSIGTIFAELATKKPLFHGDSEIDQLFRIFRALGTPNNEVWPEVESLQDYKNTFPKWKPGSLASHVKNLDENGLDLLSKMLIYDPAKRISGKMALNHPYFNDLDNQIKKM

SMILES	IC50 [1] [nM]	IC50 [2] [nM]	Inhibition of RNA polymerase II Ser2 phosphorylation (qualitative) [9]	inhibition (CDK2/CDK4 (Homo sapiens))	Ratio IC50 [13]	IC50 (MCF7) [nM]	IC50 (G-361 [3]) [nM]	IC50 (HCT-116) [nM]	IC50 (HOS) [nM]	IC50 (HeLa) [nM]	IC50 (K562) [nM]	Activity (G-361 [4])	Activity (G-361 [5])	Activity (G-361 [6])	Activity (G-361 [7])	Activity (G-361 [8])	Activity (G-361 [10])	Activity (G-361 [11])	Activity (G-361 [12])
NC1CCC(Nc2nc(NCc3ccc(-c4ccco4)nc3)c3ncn(C4CCCC4)c3n2)CC1 (stereo unspecified)		10	Active	Active		33	97	86	44	30	67	Active	Active	Active	Active	Active	Active	Active	Active
NC1CCC(Nc2nc(NCc3ccc(Br)nc3)c3ncn(C4CCCC4)c3n2)CC1 (stereo unspecified)						483	640	577	935	633	1180								
NC1CCC(Nc2nc(NCc3ccc(-c4ccoc4)nc3)c3ncn(C4CCCC4)c3n2)CC1 (stereo unspecified)		8	Active	Active	20	32	97	46	24	15	56	Active	Active	Active	Active	Active	Active	Active	Active
CC(C)(O)CNc1nc(NCc2ccc(-c3ccco3)cc2)c2ncn(C3CCCC3)c2n1	> 999	478				15300	17400	16700	21400	14800	16800								
NC1CCC(Nc2nc(NCc3ccc(-c4ccsc4)nc3)c3ncn(C4CCCC4)c3n2)CC1 (stereo unspecified)		18				100	272	145	89	75	150	Active	Active	Active	Active	Active	Active	Active	Active
CC[C@H](CO)Nc1nc(NCc2ccccc2)c2ncn(C(C)C)c2n1 [SELICICLIB]						12300				28600									
CC(C)(O)CNc1nc(NCc2ccc(-c3ccco3)nc2)c2ncn(C3CCCC3)c2n1	555	120				1300	2100	1270	560	667	1420								
NC1CCC(Nc2nc(NCc3ccc(Br)cc3)c3ncn(C4CCCC4)c3n2)CC1 (stereo unspecified)						850	1480	790	995	1510	1170								
NC1CCC(Nc2nc(NCc3cc(Cl)ccc3O)c3ncn(C4CCCC4)c3n2)CC1 (stereo unspecified)	23	8				430	390	350	490	750	690								
OC1CCC(Nc2nc(NCc3ccc(-c4ccco4)nc3)c3ncn(C4CCCC4)c3n2)CC1 (stereo unspecified)		23				390	443	617	180	247	303								

Now from value to compound, other results behind:

IC50 [1] [nM]	IC50 [2] [nM]	Inhibition of RNA polymerase II Ser2 phosphorylation (qualitative) [9]	inhibition (CDK2/CDK4 (Homo sapiens))	Ratio IC50 [13]	SMILES	IC50 (MCF7) [nM]	IC50 (G-361 [3]) [nM]	IC50 (HCT-116) [nM]	IC50 (HOS) [nM]	IC50 (HeLa) [nM]	IC50 (K562) [nM]	Activity (G-361 [4])	Activity (G-361 [5])	Activity (G-361 [6])	Activity (G-361 [7])	Activity (G-361 [8])	Activity (G-361 [10])	Activity (G-361 [11])	Activity (G-361 [12])
777	68				NC1CCC(Nc2nc(NCc3ccc(-c4ccccc4O)cc3)c3ncn(C4CCCC4)c3n2)CC1 (stereo unspecified)	2910	4150	4350	1160	4180	2610								
	10				Nc1ccccc1-c1ccc(CNc2nc(NC3CCC(N)CC3)nc3c2ncn3C2CCCC2)cn1 (stereo unspecified)	117	730	635	398	535	200								
184	31				NC1CCC(Nc2nc(NCc3ccc(-c4ccccc4)nc3)c3ncn(C4CCCC4)c3n2)CC1 (stereo unspecified)	483	895	563	206	114									
	14				NC1CCC(Nc2nc(NCc3ccc(-c4ccsc4)cc3)c3ncn(C4CCCC4)c3n2)CC1 (stereo unspecified)	145	570	315	120	220	150								
	14	Active	Active		NC1CCC(Nc2nc(NCc3ccc(-c4cccc(F)c4)nc3)c3ncn(C4CCCC4)c3n2)CC1 (stereo unspecified)	33	49	74	44	36	61	Active	Active	Active	Active	Active	Active	Active	Active
	26				NC1CCC(Nc2nc(NCc3ccc(-c4ccccc4)cc3)c3ncn(C4CCCC4)c3n2)CC1 (stereo unspecified)														
	20.5				Nc1ccccc1-c1ccc(CNc2nc(NC3CCC(N)CC3)nc3c2ncn3C2CCCC2)cc1 (stereo unspecified)	977	4120	930	1880	1010	1110								
	13				NC1CCC(Nc2nc(NCc3ccc(-c4ccoc4)cc3)c3ncn(C4CCCC4)c3n2)CC1 (stereo unspecified)	247	670	1040	140	140	287								
	11.4				NC1CCC(Nc2nc(NCc3ccc(-c4ccco4)cc3)c3ncn(C4CCCC4)c3n2)CC1 (stereo unspecified)	85	164	129	102	71	96								
	20				NC1CCC(Nc2nc(NCc3ccc(-c4cccs4)cc3)c3ncn(C4CCCC4)c3n2)CC1 (stereo unspecified)	290	655	592	247	358	307								
	12	Active	Active		NC1CCC(Nc2nc(NCc3ccc(-n4cccn4)cc3)c3ncn(C4CCCC4)c3n2)CC1 (stereo unspecified)	139	220	320	103	170	119	Active	Active	Active	Active	Active	Active	Active	Active
	34				COc1ccccc1-c1ccc(CNc2nc(NC3CCC(N)CC3)nc3c2ncn3C2CCCC2)cn1 (stereo unspecified)	82	140	177	122	39	66								
	33.5				NC1CCC(Nc2nc(NCc3ccc(-c4cccc(F)c4)cc3)c3ncn(C4CCCC4)c3n2)CC1 (stereo unspecified)	293	815	551	211	445	290								
93	18				Nc1ccccc1CNc1nc(NC2CCC(N)CC2)nc2c1ncn2C1CCCC1 (stereo unspecified)	2330	2070	2300	2030	1030	4040								
	33				COc1ccccc1-c1ccc(CNc2nc(NC3CCC(N)CC3)nc3c2ncn3C2CCCC2)cc1 (stereo unspecified)	303	545	430	150	333	347								
